Here are results for 1 compound from article PMC8978659 (RSC Advances, 2021).

The subject of this data set is RAW264.7 cells. In words: Cytotoxicity test, CCK-8. The class given is cell-based. The conditions noted are these: 10 μM, 48 h, CCK-8, OD 450 nm, duplicate independent experiments. The method in brief:
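RAW264.7 cells seeded at 1 × 10^5 per mL and exposed for 48 h to test compound at 0, 1.25, 2.5, 5 and 10 μM. CCK-8 reagent added, then 4 h at 37 °C protected from light. Absorbance read at 450 nm. Survival rate = OD of treated / OD of blank control; cytotoxic effect = 1 − survival rate.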

As to `NCC1CC(=S)N2CC3CCCN4CCCC(C34)C2C1` (stereo not shown) [M19, 13-Aminomethyl-15-thiomatrine], the cell viability inhibition entry is on record as “about 20%”.
